Results from ChEMBL document CHEMBL3997791, “Nanomolar-Potency Aminophenyl-1,3,5-triazine Activators of the Cystic Fibrosis Transmembrane Conductance Regulator (CFTR) Chloride Channel for Prosecretory Therapy of Dry Eye Diseases” (J Med Chem, 2017).
Active and inactive are the calls of the source. No cut-off for these calls is given here.

Experiments:
[1] = target: T1, Cystic fibrosis transmembrane conductance regulator (Homo sapiens, UniProt P13569); assay: Activation of human CFTR expressed in FRT cells co-expressing YFP assessed as increase in forskolin-stimulated iodide influx at 10 uM measured after 10 mins for 2 to 12 sec by fluorescence assay; type: cell-based
In short: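 FRT cells stably coexpressing human wild-type CFTR and YFP-H148Q halide sensor; PBS wash, then 10 min with compound in PBS containing 125 nM forskolin. Plate reader: 2 s baseline, then 12 s after rapid iodide-containing solution addition; initial iodide influx rate taken as linear measure of channel function.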
Target sequence in this assay (P13569 whole entry, looked up): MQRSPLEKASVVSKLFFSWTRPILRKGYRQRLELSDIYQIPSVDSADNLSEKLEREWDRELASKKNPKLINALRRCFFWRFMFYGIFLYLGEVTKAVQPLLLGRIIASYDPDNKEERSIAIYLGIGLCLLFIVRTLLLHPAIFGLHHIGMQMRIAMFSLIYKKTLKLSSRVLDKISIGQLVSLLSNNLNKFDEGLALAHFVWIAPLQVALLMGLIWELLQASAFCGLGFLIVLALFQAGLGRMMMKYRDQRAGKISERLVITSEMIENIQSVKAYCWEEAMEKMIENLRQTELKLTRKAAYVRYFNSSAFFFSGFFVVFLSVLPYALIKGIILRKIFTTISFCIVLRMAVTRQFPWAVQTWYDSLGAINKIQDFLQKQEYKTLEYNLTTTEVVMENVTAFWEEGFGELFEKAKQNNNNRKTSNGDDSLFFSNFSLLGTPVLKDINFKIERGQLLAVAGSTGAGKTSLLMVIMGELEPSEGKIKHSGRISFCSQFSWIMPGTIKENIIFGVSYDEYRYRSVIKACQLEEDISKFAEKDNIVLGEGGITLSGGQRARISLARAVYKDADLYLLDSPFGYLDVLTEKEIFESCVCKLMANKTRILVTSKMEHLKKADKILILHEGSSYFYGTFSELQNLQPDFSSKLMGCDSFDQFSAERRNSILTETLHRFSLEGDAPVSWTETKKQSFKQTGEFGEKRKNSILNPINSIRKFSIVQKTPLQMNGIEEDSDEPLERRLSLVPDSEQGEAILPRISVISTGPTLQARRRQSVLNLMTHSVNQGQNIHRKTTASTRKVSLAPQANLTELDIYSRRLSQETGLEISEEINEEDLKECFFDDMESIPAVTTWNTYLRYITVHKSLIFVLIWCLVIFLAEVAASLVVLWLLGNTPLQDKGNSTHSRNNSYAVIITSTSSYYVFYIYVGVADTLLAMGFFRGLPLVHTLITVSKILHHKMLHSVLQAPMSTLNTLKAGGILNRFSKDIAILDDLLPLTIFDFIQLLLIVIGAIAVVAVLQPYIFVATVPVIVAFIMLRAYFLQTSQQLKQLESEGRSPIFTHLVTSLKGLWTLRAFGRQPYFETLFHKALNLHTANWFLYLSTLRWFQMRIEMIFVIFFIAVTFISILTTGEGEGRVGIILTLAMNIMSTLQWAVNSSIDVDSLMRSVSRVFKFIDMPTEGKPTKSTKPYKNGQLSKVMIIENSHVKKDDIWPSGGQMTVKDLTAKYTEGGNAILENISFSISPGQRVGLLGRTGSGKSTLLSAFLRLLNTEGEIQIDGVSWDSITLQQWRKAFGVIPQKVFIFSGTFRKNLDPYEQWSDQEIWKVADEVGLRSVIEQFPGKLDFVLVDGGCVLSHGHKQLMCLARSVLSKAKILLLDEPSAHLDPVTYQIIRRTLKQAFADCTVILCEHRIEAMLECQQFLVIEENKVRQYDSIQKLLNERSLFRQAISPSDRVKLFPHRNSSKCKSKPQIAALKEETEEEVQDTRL

[2] = target: T1, Cystic fibrosis transmembrane conductance regulator; assay: Activation of human CFTR expressed in FRT cells co-expressing YFP assessed as increase in forskolin-stimulated iodide influx measured after 10 mins for 2 to 12 sec by fluorescence assay; type: cell-based
Target sequence in this assay (P13569 whole entry): as the sequence (P13569 whole entry, looked up) above

[3] = Metabolic stability in rat hepatic microsomes assessed as parent compound remaining at 5 uM after 60 mins in presence of NADPH by LC-MS analysis; type: ADME, Microsome; settings: liver microsomes, read-out: Stability
In short: (§1)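 Compound at 5 μM incubated at 37 °C with rat liver microsomes (1 mg/mL) in potassium phosphate buffer with 1 mM NADPH; quenched with ice-cold EtOAc, centrifuged, supernatant analysed by LC/MS (C18, water/acetonitrile with 0.1% formic acid gradient, UV 254 nm) for parent remaining; mean ± SEM, n = 3.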

Mus musculus = assay: Induction of tear secretion in mouse at 250 pmol administered as single topical dose up to 8 hrs by phenol red thread test; type: functional
In short: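 Mice 8–12 weeks (25–35 g); single ocular dose of 250 pmol (100 μM) in 2.5 μL vehicle (0.3% CMC in Ringer's), both eyes treated identically, vehicle control. Tear volume by phenol red thread, 10 s in lateral canthus under isoflurane, before and at set times after dosing. 5 mice, 10 eyes per condition; two-way ANOVA with Dunnett test.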

[4] = Metabolic stability in rat hepatic microsomes assessed as parent compound remaining at 5 uM after 15 mins in presence of NADPH by LC-MS analysis; type: ADME, Microsome; settings: liver microsomes, read-out: Stability; in short: as §1

Compound | Activity [1] | also measured
FC(F)(F)C(Oc1nc(Nc2cccnc2)nc(OC(C(F)(F)F)C(F)(F)F)n1)C(F)(F)F | inactive | 
Fc1ccc(Nc2nc(OC(C(F)(F)F)C(F)(F)F)nc(N3CCCCC3)n2)cc1 | inactive | 
O=[N+]([O-])c1cccc(Nc2nc(OC(C(F)(F)F)C(F)(F)F)nc(OC(C(F)(F)F)C(F)(F)F)n2)c1 | inactive | 
FC(F)(F)COc1nc(Nc2ccc(OC(F)(F)Cl)cc2)nc(OCC(F)(F)F)n1 | inactive | 
CCN(CC)c1nc(Nc2ccc3[nH]ncc3c2)nc(OC(C(F)(F)F)C(F)(F)F)n1 |  | EC50 [2]: 2800 nM
CC(C)(C)Nc1nc(Nc2ccc(OC(F)(F)Cl)cc2)nc(OCC(F)(F)F)n1 | inactive | 
CN(C)c1nc(Nc2ccc(OC(F)(F)F)cc2)nc(OCC(F)(F)F)n1 | inactive | 
CCN(CC)c1nc(Nc2cccc([N+](=O)[O-])c2)nc(OC(C(F)(F)F)C(F)(F)F)n1 |  | EC50 [2]: 200 nM
Cc1ccccc1Nc1nc(OC(C(F)(F)F)C(F)(F)F)nc(OC(C(F)(F)F)C(F)(F)F)n1 | inactive | 
FC(F)(F)C(Oc1nc(Nc2ccccc2)nc(OC(C(F)(F)F)C(F)(F)F)n1)C(F)(F)F | inactive | 
CCN(CC)c1nc(Nc2cccc(Cl)c2)nc(OC(C(F)(F)F)C(F)(F)F)n1 |  | EC50 [2]: 2800 nM
CNc1nc(Nc2ccc([N+](=O)[O-])cc2)nc(OCC(F)(F)C(F)F)n1 | Active | 
CCN(CC)c1nc(Nc2ccc([N+](=O)[O-])cc2)nc(OC(C(F)(F)F)C(F)(F)F)n1 |  | EC50 [2]: 18000 nM
CCN(CC)c1nc(Nc2ccc3ncoc3c2)nc(OC(C(F)(F)F)C(F)(F)F)n1 |  | remaining at 1 h, 5 µM [3]: 60%
FC(F)(F)COc1nc(Nc2ccc(OC(F)(F)F)cc2)nc(NC2CC2)n1 | inactive | 
FC(F)(F)C(Oc1nc(N2CCCCCC2)nc(N(c2ccccc2)c2ccccc2)n1)C(F)(F)F | inactive | 
COc1nc(Nc2ccc([N+](=O)[O-])cc2)nc(OC)n1 | inactive | 
FC(F)(F)COc1nc(Nc2ccccc2)nc(OCC(F)(F)F)n1 | inactive | 
O=[N+]([O-])c1ccccc1Nc1nc(OC(C(F)(F)F)C(F)(F)F)nc(OC(C(F)(F)F)C(F)(F)F)n1 | inactive | 
CC(=O)N1CCN(c2nc(Nc3ccccc3C(=O)c3ccccc3)nc(OC(C(F)(F)F)C(F)(F)F)n2)CC1 | inactive | 
O=[N+]([O-])c1ccc(Nc2nc(OC(C(F)(F)F)C(F)(F)F)nc(OC(C(F)(F)F)C(F)(F)F)n2)cc1 | inactive | 
CCN(CC)c1nc(Nc2ccc(C(=O)O)cc2)nc(OCC(F)(F)C(F)F)n1 |  | EC50 [2]: 2500 nM
CCN(CC)c1nc(Nc2ccccc2)nc(OC(C(F)(F)F)C(F)(F)F)n1 | Active | Activity (Mus musculus): Active; remaining at […], 5 µM [4]: < 40%
COc1nc(Nc2ccc(OC)c(Cl)c2)nc(OC)n1 | inactive | 

More lines, main results first:

Activity [1] | Compound | also measured
inactive | Cc1ccc(Nc2nc(OC(C(F)(F)F)C(F)(F)F)nc(OC(C(F)(F)F)C(F)(F)F)n2)cc1 | 
inactive | Cc1ccc(Nc2nc(OC(C(F)(F)F)C(F)(F)F)nc(N3CCCCC3)n2)cc1 | 
inactive | CNc1nc(Nc2ccccc2C(F)(F)F)nc(OC(C(F)(F)F)C(F)(F)F)n1 | 
inactive | COc1ccc(Nc2nc(NC3CCCCC3)nc(OC(C(F)(F)F)C(F)(F)F)n2)cc1 | 
Active | C=CCNc1nc(Nc2cccc([N+](=O)[O-])c2)nc(OC(C(F)(F)F)C(F)(F)F)n1 | 
inactive | CCC(C)Nc1nc(Nc2ccc([N+](=O)[O-])cc2)nc(OC(C(F)(F)F)C(F)(F)F)n1 (configuration not stated) | 
inactive | CNc1nc(Nc2ccc(OC(F)(F)Cl)cc2)nc(OCC(F)(F)F)n1 | 
inactive | FC(F)(F)C(Oc1nc(Nc2ccc(Cl)cc2)nc(N2CCOCC2)n1)C(F)(F)F | 
inactive | CC(C)Nc1nc(Nc2ccc([N+](=O)[O-])cc2)nc(OC(C(F)(F)F)C(F)(F)F)n1 | 
inactive | CNc1nc(Nc2ccc(C(C)=O)cc2)nc(OC(C(F)(F)F)C(F)(F)F)n1 | 
inactive | CC(=O)c1ccc(Nc2nc(OC(C(F)(F)F)C(F)(F)F)nc(OC(C(F)(F)F)C(F)(F)F)n2)cc1 | 
